ChEMBL document CHEMBL1123504, “2,3-Dialkyl(dimethylamino)indoles: interaction with 5HT1, 5HT2, and rat stomach fundal serotonin receptors” (J Med Chem, 1986)

What was measured:
Rattus norvegicus [1] = species on record: Rattus norvegicus; experiment: Tested for noncumulative contractile concentration -response curves for serotonin in the rat fundus.; type: functional
Summary of the method: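 Isolated rat stomach fundus strips, four per fundus, in 10 mL modified Krebs. Noncumulative serotonin curves, about 2 min contact per concentration, washout every 15-20 min, maximal contraction read. Antagonist or buffer for 1 h, then curve repeated; one antagonist concentration per tissue. KB = [B]/(dose ratio - 1) from ED50 shift, reported as -log KB.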

Rattus norvegicus [2] = species on record: Rattus norvegicus; experiment: Tested for cumulative contractile concentration -response curves for serotonin in the rat jugular vein.
[3] = target: Serotonin 2 (5-HT2) receptor (Rattus norvegicus, UniProt P30994+P08909+P14842); experiment: Binding affinity towards 5-hydroxytryptamine 2 receptor in rat brain cortical membranes; type: cell membranes
Summary of the method: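 5HT2 site, [3H]spiperone binding to cortical membranes of 150-200-g male Wistar rats, preincubated to deplete endogenous 5HT; […] per 1 mL Tris buffer. Nonspecific binding defined with 10^-6 M lysergic acid diethylamide. IC50 taken as 50% inhibition of specific binding, 10 concentrations from 10^-9 to 10^-4 M.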

[4] = target: T1, Serotonin 1 (5-HT1) receptor (Rattus norvegicus, UniProt P28564+P30940+P19327+P28565); experiment: Binding affinity towards 5-hydroxytryptamine 1 receptor in brain cortical membranes of rat; type: cell membranes
Summary of the method: (§1)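 Rat 5HT1 site: cortical membranes from 150-200-g male Wistar rats, preincubated in buffer to remove endogenous 5HT; […] per sample in 1 mL Tris buffer. [3H]-5HT at 2.3-2.6 nM; nonspecific binding with 10^-5 M 5HT. IC50 = 50% inhibition of specific binding, from 10 concentrations spanning 10^-9 to 10^-4 M.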

[5] = target: T1, Serotonin 1 (5-HT1) receptor; experiment: Tested for its binding affinity towards 5-hydroxytryptamine 1 receptor in rat; summary of the method: as §1
Rattus norvegicus [6] = species on record: Rattus norvegicus; experiment: Tested for cumulative contractile concentration -response curves for serotonin in the rat jugular vein

Row | SMILES | -Log KB (Rattus norvegicus [1]) | -Log KB (Rattus norvegicus [2]) | IC50 [3] [nM] | IC50 [4] [nM] | IC50 [5] [nM] | -Log KB (Rattus norvegicus [6])
1 | CCc1c(C)n(CC)c2ccc(N(C)C)cc12 | 7.01 | 6.45 | > 1000 | > 1000 |  | 
2 | CCc1c(C)n(C)c2ccc(N(C)C)cc12 | 7.32 | 6.51 | > 1000 | > 1000 |  | 
3 | CCc1c(C)n(C(=O)c2ccc(F)cc2)c2ccc(N(C)C)cc12 | <5 |  | > 1000 |  | > 1000 | 
4 | CCc1c(C)n(C(C)C)c2ccc(N(C)C)cc12 | 7 |  | > 1000 | > 1000 |  | 7.28
5 | CCc1c(C)[nH]c2ccc(N(C)C)cc12 | 7.3 | 4.93 | > 1000 | > 1000 |  | 
6 | CCc1c(C)n(C)c2c(N(C)C)cccc12 | <5.5 |  | > 1000 | > 1000 |  | 
7 | CCc1c(C)[nH]c2ccc(N(C)C)c(Cl)c12 | 6.86 |  | > 1000 | > 1000 |  | 
8 | CCCn1c(C)c(CC)c2cc(N(C)C)ccc21 | 6.57 |  | > 1000 | > 1000 |  | 
9 | CCc1c(C)n(C)c2ccc(NC(=O)Nc3cccc(C(F)(F)F)c3)cc12 | 7.16 | 5.18 | > 1000 | > 1000 |  | 
10 | CCc1c(C)c2cc(N(C)C)ccc2n1C | 6.69 |  | > 1000 | > 1000 |  | 6.48
11 | Cc1c(C)n(C)c2ccc(N(C)C)cc12 | 6.71 |  | > 1000 | > 1000 |  | 
